Data on seven compounds can be found in ChEMBL document CHEMBL1143007, “Synthesis and evaluation of 4/5-hydroxy-2,3-diaryl(substituted)-cyclopent-2-en-1-ones as cis-restricted analogues of combretastatin A-4 as novel anticancer agents” (J Med Chem, 2007).

Values after ≈ are worked out from the molar mass of the structure shown. Active and inactive are the calls of the source.

Data set [1] concerns DU-145. The experiment in a line: Cytotoxicity against human DU145 cells after 72 hrs by MTT assay. In kind it is cell-based. The settings on record: Homo sapiens, DU-145, 72 h; read-out: IC50. The procedure, abridged:
(§1)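 MTT assay. Cells seeded at 5000-10 000 per well and incubated at 37 °C in CO₂ with compound at 1-100 µg/mL in triplicate wells for 72 h, then MTT added. Absorbance read at 540 nm; % cytotoxicity = 100 × (1 − treated/control). IC50 obtained by nonlinear regression; NA means IC50 above 100 µg/mL.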

A short description of data set [2]: Half life in iv dosed Swiss Albino mouse plasma. In kind it is ADME, organism-based. The procedure, abridged:
(§2)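 Swiss albino mice (6-8 weeks, ~25 g) dosed intravenously with compound in a cosolvent formulation diluted in 5% dextrose. Blood drawn by orbital bleed under mild ether at 3, 10, 30 min, 1, 2, 4, 6, 8 and 24 h into EDTA, with no more than five bleeds per mouse. Plasma was solvent-extracted and measured by C18 HPLC against an internal standard and a standard curve. Results are mean ± SD, n = 3.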

Data set [3] is described as follows: Antitumor activity in primary tumor colon xenografted Balb/C athymic nude mouse assessed as decreased tumor volume at 20 mg/kg, iv on day 22 relative to control. In kind it is functional, Homo sapiens. Further details: scale not given: the % may be the effect or the level left. The procedure, abridged:
(§3)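 PTC colon tumour cells (15 × 10⁶ cells/100 µL) inoculated subcutaneously in Balb/c athymic nude mice aged 6-8 weeks, about 20 g; 3 animals per group. Dosing began at about 500 mm³: 20 mg/kg i.v. once daily for 14 days, cosolvent formulation diluted in 5% dextrose; controls received vehicle. Caliper volume W×W×L×0.4 every fourth day; regression = (1 − treated/control volume) × 100; Dunnett comparison, p < 0.05.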

The nature of data set [4]: Mean residence time in iv dosed Swiss Albino mouse plasma. In kind it is ADME, organism-based. The procedure, abridged: as §2
The test system of data set [5] is Homo sapiens. The experiment in a line: Antitumor activity in primary tumor colon xenografted Balb/C athymic nude mouse assessed as decreased tumor volume at 20 mg/kg, iv on day 19. In kind it is functional, organism-based. On the set-up: dose 20 mg/kg. The procedure, abridged: as §3
For data set [6], the system named is ECV-304. The experiment in a line: Apoptosis in strongly adherent human ECV304 cells at 100 nM assessed as DNA fragmentation. In kind it is functional, cell-based. The procedure, abridged:
(§4)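 ECV304 plated at 2 × 10⁶ cells per 90 mm dish in DMEM with 10% FCS, allowed 5-6 h to reattach, then exposed to 10 nM-1 µM for 24 h in fresh medium; 100 nM positive control. Strongly and loosely adherent cells harvested separately and lysed (1 mM Tris-Cl, 20 mM EDTA pH 8, 1% NP-40).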

The subject of data set [7] is HT-29. The experiment in a line: Cytotoxicity against human HT29 cells after 72 hrs by MTT assay. In kind it is cell-based. The settings on record: Homo sapiens, HT-29, 72 h; read-out: IC50. The procedure, abridged:
as §1

Data set [8] in a line: Aqueous solubility in phosphate buffer at pH 7.4.
In data set [9] the test system is ECV-304. The experiment in a line: Enhanced mitotic arrest in human ECV304 cells assessed as accumulation at G2/M phase at 1 uM after 24 hrs relative to control. In kind it is functional. The procedure, abridged:
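ECV304 at 1.5 × 10⁶ cells per 90 mm dish in DMEM with 10% FCS overnight, then 1 µM for 24 h in fresh medium. Cells trypsinised, fixed in ice-cold 70% ethanol, treated with trypsin inhibitor and RNase, and stained with propidium iodide in the dark at 4-10 °C for 1 h. Flow cytometry with low gate at 10% of the G1 peak; G1 and G2/M fractions against untreated control.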

Data set [10] is described as follows: AUC in iv dosed Swiss Albino mouse plasma. In kind it is ADME, organism-based. The procedure, abridged:
as §2

A short description of data set [11]: Cytotoxicity against human Hep2 cells after 72 hrs by MTT assay. In kind it is cell-based, HEp-2. The settings on record: Homo sapiens, HEp-2, 72 h; read-out: IC50. The procedure, abridged: as §1
Background: Tetrazolium assays rely on reduction of a dye to a coloured formazan, in cell work by metabolically active cells.

Data set [12] is described as follows: Cmax in iv dosed Swiss Albino mouse plasma. In kind it is ADME, organism-based. Further details: route intravenous. The procedure, abridged: as §2
Data set [13] is described as follows: Clearance in iv dosed Swiss Albino mouse plasma. In kind it is ADME, organism-based. The procedure, abridged:
as §2

For data set [14], the system named is ECV-304. The experiment in a line: Apoptosis in strongly adherent human ECV304 cells at 1000 nM assessed as DNA fragmentation. In kind it is functional, cell-based. The procedure, abridged: as §4
The subject of data set [15] is L132. The experiment in a line: Cytotoxicity against human L132 cells after 72 hrs by MTT assay. In kind it is cell-based. Conditions: Homo sapiens, L132, 72 h; read-out: IC50. The procedure, abridged: as §1
Data set [16] is described as follows: Cytotoxicity against human primary tumor colon cells. In kind it is cell-based.
Data set [17] deals with Mus musculus. The experiment in a line: Volume of distribution in iv dosed Swiss Albino mouse plasma. Conditions: in vivo. In kind it is ADME, organism-based. The procedure, abridged:
as §2

Data set [18] relates to ECV-304. The experiment in a line: Apoptosis in strongly adherent human ECV304 cells at 10 nM assessed as DNA fragmentation. In kind it is functional, cell-based. The procedure, abridged:
as §4

Data set [19] deals with MIA PaCa-2. The experiment in a line: Cytotoxicity against human MiaPaCa2 cells after 72 hrs by MTT assay. In kind it is cell-based. The settings on record: Homo sapiens, MIA PaCa-2, 72 h; read-out: IC50. The procedure, abridged:
as §1

The subject of data set [20] is HEK293. The experiment in a line: Cytotoxicity against human HEK293 cells after 72 hrs by MTT assay. In kind it is cell-based. The settings on record: Homo sapiens, HEK293, 72 h; read-out: IC50. The procedure, abridged: as §1
Data set [21] relates to KB. The experiment in a line: Cytotoxicity against human KB cells after 72 hrs by MTT assay. In kind it is cell-based. Conditions: Homo sapiens, KB, 72 h; read-out: IC50. The procedure, abridged: as §1
A short description of data set [22]: Cytotoxicity against human PA1 cells after 72 hrs by MTT assay. In kind it is cell-based, PA-1. The settings on record: Homo sapiens, PA-1, 72 h; read-out: IC50. The procedure, abridged: as §1
In data set [23] the test system is ECV-304. The experiment in a line: Apoptosis in loosely adherent human ECV304 cells assessed as DNA fragmentation. In kind it is functional, cell-based. The procedure, abridged:
as §4

The nature of data set [24]: Cytotoxicity against human ECV304 cells after 72 hrs by MTT assay. In kind it is cell-based, ECV-304. The settings on record: Homo sapiens, ECV-304, 72 h; read-out: IC50. The procedure, abridged:
as §1

A short description of data set [25]: Inhibition of tubulin polymerization in bovine brain. Further details: species or system Bos taurus. The procedure, abridged: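 Compounds were added from DMSO stocks, with final DMSO below 0.4%. A340 was read every 60 s, and the area under the curve was taken as polymer amount, with the control set to 100%. IC50 is the concentration giving 50% inhibition.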

As to `COc1ccc(C2=C(c3cc(OC)c(OC)c(OC)c3)/C(=N\O)C(O)C2)cc1` (stereo unspecified), the IC50 – broadly, the midpoint of a concentration-inhibition curve – in data set [1] was above 100 µg/mL; in [7], below 1 µg/mL; in [11] it was below 1 µg/mL; in data set [15] it was below 1 µg/mL; in data set [16], 271 ng/mL (≈ 0.703 µM); in data set [19], below 1 µg/mL. For the same compound, the IC50 in data set [20] was 4.2 µg/mL (≈ 10.9 µM); in [21], below 1 µg/mL; in data set [22] it was below 1 µg/mL; in [24], below 1 µg/mL; in data set [25], 1750 nM. For the same compound, the half-life (as a rule, the time needed for the level to fall by half in the phase considered) in [2] was 28.2 min. Further, the Activity in [3] is 45.8%; in [9], 59%; in data set [23], “Dose-dependent effect”. Moreover, in data set [4], the MRT (in general, a mean duration of stay, worked out from the concentration-time curve) stood at 31.8 min. In data set [5], the result was Active. Also, the outcome in data set [6], in [14] and in [18] was inactive. Further, the solubility (in general, how much of the substance goes into solution per volume) in data set [8] stood at 360 µM (≈ 139 µg/mL). Further, in data set [10], the AUC (in general, the area under the concentration-time curve, a measure of exposure) came to 3840 ng·h/mL. The Cmax (commonly the maximum level reached in the sampled fluid or tissue) in data set [12] amounted to 7050 ng/mL. The clearance – broadly, the volume of plasma or blood freed of the substance per unit of time – in data set [13] is 1.15 mL/min. Besides, the Vdss (in general, a proportionality between amount in the body and measured concentration, not a real space) in data set [17] amounted to 46.56 mL.
Take `COc1ccc(/C=C\c2cc(OC)c(OC)c(OC)c2)cc1O` [COMBRETASTATIN A4]: the IC50 was 57 µg/mL (≈ 180 µM) in data set [1]; 5 µg/mL (≈ 15.8 µM) in data set [7]; 5 µg/mL (≈ 15.8 µM) in [11]; below 1 µg/mL in data set [15]; below 1 µg/mL in data set [19]; 5.7 µg/mL (≈ 18 µM) in data set [20]. The IC50 in [21] is below 1 µg/mL; in data set [22] it was below 1 µg/mL; in data set [24] it was below 1 µg/mL; in data set [25], 980 nM. This compound gave a half-life in data set [2] of 11.4 min. This compound also gave an MRT in data set [4] of 9 min. In addition, the outcome in data set [6], in data set [14] and in data set [18] was inactive. The amount in solution in [8] (solubility) came to 123 µM (≈ 38.8 µg/mL). In data set [9], the Activity is recorded as 41%. Also, the AUC in data set [10] worked out at 920 ng·h/mL. In [12], this compound yielded a Cmax of 3830 ng/mL. This compound had a clearance in data set [13] of 4.86 mL/min. Further, the Vdss in [17] came out at 80.82 mL.
Turning to `COc1ccc(C2=C(c3cc(OC)c(OC)c(OC)c3)C(=O)C(O)C2)cc1` (stereo unspecified), the IC50 in data set [1] is above 100 µg/mL; in data set [7], below 1 µg/mL; in data set [11], below 1 µg/mL; in data set [15], below 1 µg/mL; in data set [19] it was below 1 µg/mL; in data set [20], 6.3 µg/mL (≈ 17 µM). Also, the IC50 in data set [21], in data set [22] and in data set [24] was below 1 µg/mL each time. In addition, the result in [6], in data set [14] and in data set [18] was inactive. The Activity in [9] was 54%; in data set [23] it was “Dose-dependent effect”.
For `COc1ccc(C2=C(c3cc(OC)c(OC)c(OC)c3)C(=O)C(O)C2)cc1F` (stereo unspecified), the IC50 in [1] was 27 µg/mL (≈ 69.5 µM); in data set [7], below 1 µg/mL; in data set [11] it was below 1 µg/mL; in [15], below 1 µg/mL; in data set [19], 64 µg/mL (≈ 165 µM); in [20] it was above 100 µg/mL. Also, the values for the half-maximal inhibitory concentration (IC50) in [21], in data set [22] and in [24] were 4.5 µg/mL (≈ 11.6 µM), above 100 µg/mL and 19.5 µg/mL (≈ 50.2 µM), respectively.
As to `COc1ccc(C2=C(c3cc(OC)c(OC)c(OC)c3)/C(=N\O)C(O)C2)cc1O` (stereo unspecified), the IC50 in [1] is 10 µg/mL (≈ 24.9 µM); in [7] it was 69 µg/mL (≈ 172 µM); in data set [11], 20 µg/mL (≈ 49.8 µM); in [15], 81 µg/mL (≈ 202 µM); in [19], above 100 µg/mL; in data set [20], above 100 µg/mL. Further, the IC50 is 90 µg/mL (≈ 224 µM) in data set [21], 26 µg/mL (≈ 64.8 µM) in [22] and above 100 µg/mL in data set [24].
As for `COc1ccc(C2=C(c3cc(OC)c(OC)c(OC)c3)C(=O)C(OC(C)=O)C2)cc1O` (stereo unspecified), the IC50 is above 100 µg/mL in data set [1]; below 1 µg/mL in data set [7]; above 100 µg/mL in data set [11]; 6 µg/mL (≈ 14 µM) in [15]; 18.5 µg/mL (≈ 43.2 µM) in data set [19]; 92 µg/mL (≈ 215 µM) in data set [20]. The half-inhibitory concentration (IC50) in data set [21] is 35 µg/mL (≈ 81.7 µM); in [22] it was 6 µg/mL (≈ 14 µM); in data set [24] it was above 100 µg/mL.
As for `COc1ccc(C2=C(c3cc(OC)c(OC)c(OC)c3)C(=O)C(OC(C)=O)C2)cc1OC(C)C` (stereo unspecified), the IC50 in [1], in data set [7], in data set [11], in [15], in data set [19] and in data set [20] was above 100 µg/mL throughout. Further, the IC50 in data set [21], in data set [22] and in [24] was above 100 µg/mL throughout.
